In ChEMBL document CHEMBL4422632, “Design of Novel Inhibitors of Human Thymidine Phosphorylase: Synthesis, Enzyme Inhibition, in Vitro Toxicity, and Impact on Human Glioblastoma Cancer” (J Med Chem, 2019):

Experiments:
[1] = Cytotoxicity against human HaCaT cells assessed as cell viability at 1000 uM after 72 hrs by neutral red uptake-based assay relative to control; settings: read-out: Activity
Method in brief: (§1)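 Cells grown in DMEM with 10% FBS at 37 °C, 5% CO₂; seeded 2 x 10³ cells/well, adhered 24 h, then exposed 72 h. MTT: 1 mg/mL for 3 h, formazan in DMSO, absorbance 595 nm. NRU: neutral red 25 µg/mL in serum-free medium for 3 h, desorbed in ethanol:acetic acid:water. Viability as % of untreated control; mean ± SEM of three to five independent experiments in triplicate.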

[2] = AUC (0 to infinity) in CF1 mouse at 50 mg/kg, ip by non-compartmental analysis; assay type: ADME, organism-based; set-up: dose 50 mg/kg, time infinity, route intraperitoneal; settings: in vivo
Method in brief: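 Male CF1 mice received a single ip injection of 50 mg/kg in 0.9% saline; 3 animals per time point, killed 0.03, 0.08, 0.25, 0.5, 1 and 2 h after dosing; blood collected in heparin tubes.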

[3] = Cytotoxicity against human HaCaT cells assessed as cell viability at 500 uM after 72 hrs by MTT assay relative to control; assay type: cell-based; settings: read-out: Activity; method in brief: as §1
[4] = AUMCt in CF1 mouse at 50 mg/kg, ip by non-compartmental analysis; assay type: ADME, organism-based; settings: in vivo
Method in brief: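 Male CF1 mice, single ip 50 mg/kg in 0.9% saline, 3 animals per time point sampled 0.03–2 h; heparinized blood. AUMC0→t computed by trapezoidal rule to last point (2 h); non-compartmental analysis.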

[5] = Cytotoxicity against mouse RAW264.7 cells assessed as cell viability at 50 uM after 72 hrs by neutral red uptake-based assay relative to control; settings: read-out: Activity
Method in brief: (§2)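 Cells kept in DMEM with 10% heat-inactivated FBS, 1% penicillin-streptomycin and 0.1% fungizone at 37 °C, 5% CO₂. U-87 MG seeded at 2 x 10^3 cells/well, RAW 264.7 at 5 x 10^2, adhered 24 h, then exposed 72 h. MTT: 1 mg/mL for 3 h, formazan in DMSO, A595. NRU: 25 μg/mL dye, 3 h, ethanol:acetic acid:water desorb. Untreated wells = 100%; three to five independent experiments in triplicate.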

[6] = Cytotoxicity against human U87MG cells assessed as cell viability at 250 uM after 72 hrs by neutral red uptake-based assay relative to control; set-up: species or system U-87MG ATCC; settings: read-out: Activity; method in brief: as §2
[7] = Cytotoxicity against human HaCaT cells assessed as cell viability at 250 uM after 72 hrs by MTT assay relative to control; assay type: cell-based; settings: read-out: Activity; method in brief: as §1
Cytochrome P450 2E1 = Cytochrome P450 2E1 (Homo sapiens, UniProt P05181); experiment: Inhibition of CYP2E1 in human liver microsomes by HPLC-MS/MS analysis; assay type: ADME
Chain of Cytochrome P450 2E1 (P05181 whole entry): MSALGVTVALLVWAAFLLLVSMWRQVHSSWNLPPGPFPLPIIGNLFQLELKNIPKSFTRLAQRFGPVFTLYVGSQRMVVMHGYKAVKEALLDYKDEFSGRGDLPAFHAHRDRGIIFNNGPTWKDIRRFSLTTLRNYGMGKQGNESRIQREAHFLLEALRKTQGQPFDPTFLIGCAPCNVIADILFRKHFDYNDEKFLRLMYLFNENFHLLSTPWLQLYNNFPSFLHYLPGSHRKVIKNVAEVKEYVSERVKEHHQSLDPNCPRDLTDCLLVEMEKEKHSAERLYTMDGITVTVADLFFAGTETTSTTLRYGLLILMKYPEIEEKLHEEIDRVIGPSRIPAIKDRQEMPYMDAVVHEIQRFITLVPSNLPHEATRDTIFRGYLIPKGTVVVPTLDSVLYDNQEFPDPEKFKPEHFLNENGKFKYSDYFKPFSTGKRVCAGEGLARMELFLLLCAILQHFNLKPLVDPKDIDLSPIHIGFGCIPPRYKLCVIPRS

[8] = Cytotoxicity against mouse RAW264.7 cells assessed as cell viability at 250 uM after 72 hrs by MTT assay relative to control; assay type: cell-based; settings: read-out: Activity; method in brief: as §2
[9] = Cytotoxicity against mouse RAW264.7 cells assessed as cell viability at 500 uM after 72 hrs by neutral red uptake-based assay relative to control; settings: read-out: Activity; method in brief: as §2
[10] = AUCM (0 to infinity) in CF1 mouse at 50 mg/kg, ip by non-compartmental analysis; assay type: ADME, organism-based; settings: in vivo
[11] = Cytotoxicity against African green monkey Vero cells assessed as cell viability at 25 uM after 72 hrs by neutral red uptake-based assay relative to control; settings: chlorocebus sabaeus, read-out: Activity; method in brief: as §1
[12] = Cytotoxicity against human U87MG cells assessed as cell viability at 250 uM after 72 hrs by MTT assay relative to control; assay type: cell-based, U-87MG ATCC; settings: read-out: Activity; method in brief: as §2
[13] = Cytotoxicity against African green monkey Vero cells assessed as cell viability at 50 uM after 72 hrs by MTT assay relative to control; assay type: cell-based; settings: chlorocebus sabaeus, read-out: Activity; method in brief: as §1
[14] = Cytotoxicity against human HepG2 cells assessed as cell viability at 100 uM after 72 hrs by neutral red uptake-based assay relative to control; settings: read-out: Activity; method in brief: as §1
[15] = Cytotoxicity against human HepG2 cells assessed as cell viability at 250 uM after 72 hrs by MTT assay relative to control; assay type: cell-based; settings: read-out: Activity; method in brief: as §1
[16] = Elimination half life in CF1 mouse at 50 mg/kg, ip by non-compartmental analysis; assay type: ADME, organism-based; settings: in vivo
[17] = Cytotoxicity against human HepG2 cells assessed as cell viability at 250 uM after 72 hrs by neutral red uptake-based assay relative to control; settings: read-out: Activity; method in brief: as §1
[18] = Cytotoxicity against African green monkey Vero cells assessed as cell viability at 250 uM after 72 hrs by MTT assay relative to control; assay type: cell-based; settings: chlorocebus sabaeus, read-out: Activity; method in brief: as §1
[19] = Cytotoxicity against human HaCaT cells assessed as cell viability at 50 uM after 72 hrs by neutral red uptake-based assay relative to control; settings: read-out: Activity; method in brief: as §1
[20] = Tmax in CF1 mouse at 50 mg/kg, ip by non-compartmental analysis; assay type: ADME, organism-based; settings: in vivo
[21] = Cytotoxicity against African green monkey Vero cells assessed as cell viability at 250 uM after 72 hrs by neutral red uptake-based assay relative to control; settings: chlorocebus sabaeus, read-out: Activity; method in brief: as §1
[22] = Cytotoxicity against African green monkey Vero cells assessed as cell viability at 100 uM after 72 hrs by MTT assay relative to control; assay type: cell-based; settings: chlorocebus sabaeus, read-out: Activity; method in brief: as §1
Cytochrome P450 1A2 = target: T1, Cytochrome P450 1A2 (Homo sapiens, UniProt P05177); experiment: Inhibition of CYP1A2 in human liver microsomes by HPLC-MS/MS analysis; assay type: ADME
T1 sequence (P05177 whole entry): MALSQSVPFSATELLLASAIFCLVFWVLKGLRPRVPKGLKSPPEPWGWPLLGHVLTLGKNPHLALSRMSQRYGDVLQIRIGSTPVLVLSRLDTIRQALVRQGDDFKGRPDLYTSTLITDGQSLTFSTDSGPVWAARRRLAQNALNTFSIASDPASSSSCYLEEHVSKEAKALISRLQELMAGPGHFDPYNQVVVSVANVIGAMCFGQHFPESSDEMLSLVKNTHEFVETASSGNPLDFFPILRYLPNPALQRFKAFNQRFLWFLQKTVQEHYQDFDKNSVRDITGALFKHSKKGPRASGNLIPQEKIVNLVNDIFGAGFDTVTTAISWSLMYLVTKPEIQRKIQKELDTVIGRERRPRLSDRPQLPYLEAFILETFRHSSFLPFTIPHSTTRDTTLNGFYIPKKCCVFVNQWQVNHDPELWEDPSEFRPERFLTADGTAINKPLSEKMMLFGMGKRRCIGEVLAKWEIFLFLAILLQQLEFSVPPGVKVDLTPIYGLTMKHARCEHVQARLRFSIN

[23] = Cytotoxicity against human HaCaT cells assessed as cell viability at 25 uM after 72 hrs by MTT assay relative to control; assay type: cell-based; settings: read-out: Activity; method in brief: as §1
[24] = Cytotoxicity against mouse RAW264.7 cells assessed as cell viability at 100 uM after 72 hrs by MTT assay relative to control; assay type: cell-based; settings: read-out: Activity; method in brief: as §2
[25] = Cytotoxicity against human U87MG cells assessed as cell viability at 1000 uM after 72 hrs by MTT assay relative to control; assay type: cell-based, U-87MG ATCC; settings: read-out: Activity; method in brief: as §1
[26] = Cytotoxicity against mouse RAW264.7 cells assessed as cell viability at 25 uM after 72 hrs by neutral red uptake-based assay relative to control; settings: read-out: Activity; method in brief: as §2

Compound `O=c1[nH]c(CNC(CO)CO)c(I)c(=O)[nH]1` has a viability at 72 h, 1000 µM [1] of 75%, an AUC [2] of 17400 ng·h/mL and a viability at 72 h, 500 µM [3] of 93%. For the same compound, the AUMCt [4] was 6.3 µg·h²/mL, the viability at 72 h, 50 µM [5] was 102% and the viability at 72 h, 250 µM [6] was 98%. For the same compound, the viability at 72 h, 250 µM [7] was 96%, the IC50 (Cytochrome P450 2E1) was greater than 100 µM and the viability at 72 h, 250 µM [8] was 95%. For the same compound, the viability at 72 h, 500 µM [9] was 82%, the AUMC [10] was 7.6 µg·h²/mL and the viability at 72 h, 25 µM [11] was 108%. It also gave a viability at 72 h, 250 µM [12] of 97%, a viability at 72 h, 50 µM [13] of 97% and a viability at 72 h, 100 µM [14] of 102%. For the same compound, the viability at 72 h, 250 µM [15] was 100%, the “beta t1/2” value [16] was 30 min and the viability at 72 h, 250 µM [17] was 98%. It also gave a viability at 72 h, 250 µM [18] of 95%, a viability at 72 h, 50 µM [19] of 110% and a Tmax [20] of 4.8 min. For the same compound, the viability at 72 h, 250 µM [21] was 103%, the viability at 72 h, 100 µM [22] was 96% and the IC50 (Cytochrome P450 1A2) was greater than 100 µM. The viability at 72 h, 25 µM [23] was 105%, the viability at 72 h, 100 µM [24] was 99% and the viability at 72 h, 1000 µM [25] was 83%. For the same compound, the viability at 72 h, 25 µM [26] was 105%.
